From PubChem BioAssay
A selection: hits, their analogues and other compounds. The true share with any hit is near 2.3%.
TRPC6 inhibitor = mouse TRPC6 channel inhibitors, primary screen, cell-based, HEK293, membrane potential dye; hit rate 1.1% among 310,000; B-score at 10 µM; ACh-evoked depolarization; hits give low values; Short transient receptor potential channel 6 (Mus musculus), Q61143;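 active = B-score under library mean minus 3 SD, initial fluorescence not abnormally high, positive integrated signal ratio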;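 also: B-score derived from integrated fluorescence ratio over the kinetic read; more negative B-score means stronger inhibition of depolarization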
Target sequence (Q61143 whole entry, looked up): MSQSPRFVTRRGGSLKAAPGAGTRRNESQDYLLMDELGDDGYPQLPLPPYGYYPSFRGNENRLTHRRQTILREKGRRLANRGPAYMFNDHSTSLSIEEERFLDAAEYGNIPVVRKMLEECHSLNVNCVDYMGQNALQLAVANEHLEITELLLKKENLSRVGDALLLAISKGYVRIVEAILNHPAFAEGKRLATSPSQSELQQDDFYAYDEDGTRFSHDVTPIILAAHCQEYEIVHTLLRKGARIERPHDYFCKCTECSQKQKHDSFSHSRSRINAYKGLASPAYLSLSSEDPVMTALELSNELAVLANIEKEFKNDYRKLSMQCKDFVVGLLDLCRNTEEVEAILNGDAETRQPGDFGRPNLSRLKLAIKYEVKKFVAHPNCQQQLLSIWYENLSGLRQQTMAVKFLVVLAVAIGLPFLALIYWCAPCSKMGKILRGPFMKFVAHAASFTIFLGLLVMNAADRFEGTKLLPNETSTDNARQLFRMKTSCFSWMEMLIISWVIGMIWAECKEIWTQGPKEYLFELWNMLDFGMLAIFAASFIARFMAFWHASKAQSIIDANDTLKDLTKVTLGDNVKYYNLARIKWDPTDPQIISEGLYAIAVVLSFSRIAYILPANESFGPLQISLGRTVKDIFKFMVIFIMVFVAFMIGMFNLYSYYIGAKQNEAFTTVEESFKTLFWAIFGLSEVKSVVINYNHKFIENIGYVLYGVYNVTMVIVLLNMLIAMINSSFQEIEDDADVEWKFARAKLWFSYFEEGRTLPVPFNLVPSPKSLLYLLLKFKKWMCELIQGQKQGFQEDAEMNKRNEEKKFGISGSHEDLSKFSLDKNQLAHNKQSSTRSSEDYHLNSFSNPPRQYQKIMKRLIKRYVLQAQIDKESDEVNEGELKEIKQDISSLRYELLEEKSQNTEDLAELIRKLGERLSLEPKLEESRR
TRPC4 inh = inhibitors of mouse TRPC4 channel, primary screen, Fluo4 calcium, HEK293 TRPC4beta/mu-opioid cells. DAMGO-evoked Fluo4 calcium flux; hits give low values. hit rate 0.39% among 300,000. B-score at 10 µM;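 active = B-score over 3 SD under the library average, no early fluorescence shift, positive overall ratio signal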
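Signal: kinetic Fluo4 fluorescence imaging of calcium influx. Material: stable TRPC4beta/mu-opioid receptor HEK293 cells. Probe or stimulus: DAMGO in two steps, submaximal then maximal.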
TRPC4 potent = positive allosteric modulators of TRPC4, primary screen, cell-based, mouse TRPC4beta, HEK293 mu-opioid, Fluo-4 calcium; hit rate 0.42% among 310,000; AID 2227, 2009; Short transient receptor potential channel 4 (Mus musculus), Q9QUQ5; DAMGO EC20, Fluo-4 Ca2+ flux; hits give high values; B-score at 10 µM;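 active = B-score of calcium response area above 5 SD of library B-scores, with initial fluorescence ratio within 5 SD of library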
TRPC4 agonist = activators of mouse TRPC4 channel, primary screen, Fluo4 calcium, HEK293 TRPC4beta/mu-opioid cells; Short transient receptor potential channel 4 (Mus musculus), Q9QUQ5; Fluo4 calcium fluorescence; hits give high values; B-score at 10 µM; hit rate 0.49% among 310,000;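 active = B-score above 5 SD of library B-scores, and initial fluorescence ratio not above library mean plus 5 SD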;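 also: positive B-score marks a calcium rise read as TRPC4 activation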
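Material: TRPC4beta and mu-opioid receptor HEK293 stable cells | Incubation: 45 min room-temperature Fluo4 loading, 110 s read | Detection: Kinetic Fluo4 calcium fluorescence | Measure: Integrated baseline-normalised fluorescence ratio, converted to per-well B score | Benchmarks: Low control buffer alone, high control maximal DAMGO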
TRPC6 act = mouse TRPC6 channel activators, primary screen, cell-based, HEK293, membrane potential dye | Short transient receptor potential channel 6 (Mus musculus), Q61143 | HEK293-TRPC6 membrane potential dye fluorescence; hits give high values | B-score at 10 µM | hit rate 0.13% among 310,000 | AID 2550, 2010;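 active = B-score of the integrated fluorescence ratio above library mean plus 3 SD, and starting fluorescence ratio within library mean plus 5 SD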;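 also: higher score means more depolarization so channel activation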
TRPC4 sel inh 2 = second check of whether TRPC6 inhibitors also affect mouse TRPC4 | inhibition, % at 10 µM | HEK293 TRPC4/MOR, membrane potential dye fluorescence; channel activated by saturating DAMGO dose | shares compounds with TRPC6 inhibitor | hit rate 42% among 920;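 active = compounds whose fluorescence signal differed from control wells by over 3 SD, either direction, in both duplicate plates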
TRPC4 spec = mouse TRPC4 modulation by TRPC6 hits, confirmation, selectivity assay for TRPC6 inhibitor project, cell-based, HEK293 TRPC4/mu-opioid, membrane potential dye | membrane potential fluorescence | hit rate 61% among 920 | AID 2777, 2010 | shares compounds with TRPC6 inhibitor | activity change, negative = inhibition, % at 10 µM;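 active = rise or fall in signal beyond 3 SD of buffer-only wells in both replicate plates, either sign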;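 also: integrated kinetic ratio of fluorescence range over baseline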
HEK293 MPD ctr 2-1 = nonspecific membrane potential effects, parental HEK293, confirmation, counter-screen for TRPC6 inhibitor project, cell-based, second counter screen | signal change vs control, % at 10 µM | hit rate 31% among 920 | parental HEK293 membrane potential dye fluorescence; maximal acetylcholine challenge after compound addition | shares compounds with TRPC6 inhibitor;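 active = membrane potential signal moving either way by over 3 SD of the maximum-effect control, in both duplicate plates, meaning non-specific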
HEK293 MPD ctr-1 = membrane potential modulation in parental HEK293, confirmation, counter-screen for TRPC6 inhibitor project, cell-based | shares compounds with TRPC6 inhibitor | parental HEK293 membrane potential dye fluorescence | membrane potential signal change, % at 10 µM | hit rate 60% among 920 | AID 2780, 2010;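 active = membrane potential signal shifting up or down by more than 3 SD of buffer-only wells, on both duplicate plates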
HEK293 MPD ctr-2 = parental HEK293 membrane potential modulation, confirmation, counter-screen for TRPC6 modulator project, cell-based. shares compounds with TRPC6 inhibitor. membrane potential dye fluorescence. membrane potential signal change, % at 10 µM. hit rate 51% among 2,400;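 active = membrane potential signal moves up or down beyond 5 SD from buffer-only wells, on both duplicate plates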
HEK293 MPD ctr 2-2 = second counter-screen for TRPC6 modulators: effect in parental HEK293 cells | hit rate 14% among 2,400 | AID 488926 | inhibition, % at 10 µM | shares compounds with TRPC6 inhibitor | membrane potential dye fluorescence; after compound, maximal acetylcholine stimulation;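 active = membrane potential signal drops by more than 5 SD from the mean control signal, in both duplicate plates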
TRPC4/MOR mod = TRPC4 modulation by TRPC6 hit compounds, confirmation, selectivity assay for TRPC6 modulator project, cell-based, HEK293 TRPC4/mu-opioid, membrane potential dye, mouse; shares compounds with TRPC6 inhibitor; membrane potential fluorescence; percent change from control (negative = decrease, positive = increase), % at 10 µM; hit rate 69% among 2,400;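 active = membrane potential signal moved up or down beyond 5 SD of buffer control wells, in both duplicate plates, actives on both sides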
TRPC4/MOR inh 2 = mouse TRPC4 off-target activity of TRPC6 modulators, second screen; HEK293 TRPC4/mu-opioid, membrane potential dye fluorescence; stimulated with maximal-effect DAMGO; shares compounds with TRPC6 inhibitor; hit rate 55% among 2,400; AID 488928; inhibition, % at 10 µM;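 active = drop in membrane potential signal beyond 5 SD of the control wells in both duplicate plates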;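 also: TRPC4 counter screen for TRPC6 hits run under conditions tuned for TRPC6 not TRPC4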
TRPC6 block conf = mouse TRPC6 channel inhibitors, confirmation, HEK293 cells, membrane potential dye, duplicate; shares compounds with TRPC6 inhibitor; ACh-evoked depolarization; inhibition, % at 10 µM; hit rate 43% among 3,300;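 active = fluorescence ratio falls more than 5 SD below the full-stimulation control mean, in both duplicate runs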;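 also: integrated fluorescence ratio of peak minus minimum over baseline after agonist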
TRPC6 act confirm = mouse TRPC6 channel activators, confirmation, HEK293 cells, membrane potential dye, duplicate; shares compounds with TRPC6 inhibitor; HEK293-TRPC6 membrane potential dye fluorescence, FDSS; activation, % at 10 µM; hit rate 11% among 2,800; AID 488961, 2010;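 active = ratio signal rise beyond 5 SD above unstimulated control wells' mean, seen in both duplicate runs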
Large screens that a line does not name were inactive (follow-up assays come after a bar, where shown).

CCC(C(=O)O)N1C(=O)c2ccccc2C1=O (stereo not given)	none
Cc1cc(NCCCN(C)C)n2nc(-c3cccs3)cc2n1	TRPC6 inhibitor -8.23, TRPC4 potent 12 | HEK293 MPD ctr-2 -349.0% | HEK293 MPD ctr 2-2 81.5% | TRPC4/MOR mod -58.5% | TRPC4/MOR inh 2 57.5% | TRPC6 block conf 69.0% | TRPC6 act confirm inactive
O=C(c1ccco1)N1CCCC(c2nc3c(nnn3Cc3cccc(Cl)c3)c(=O)[nH]2)C1 (stereo not given)	TRPC6 inhibitor -5.23 | HEK293 MPD ctr-2 inactive | HEK293 MPD ctr 2-2 inactive | TRPC4/MOR mod 17.0% | TRPC4/MOR inh 2 inactive | TRPC6 block conf 50.5% | TRPC6 act confirm inactive
COc1ccc(Cl)cc1S(=O)(=O)N(C)CC(=O)NCc1ccc2c(c1)OCO2	none
O=C(COC(=O)c1cc(S(=O)(=O)N2CCOCC2)ccc1F)NCc1ccco1	TRPC6 inhibitor -6.24 | HEK293 MPD ctr-2 inactive | HEK293 MPD ctr 2-2 inactive | TRPC4/MOR mod inactive | TRPC4/MOR inh 2 inactive | TRPC6 block conf inactive | TRPC6 act confirm inactive
CC(C)NC(=S)N1CCCN(c2ncccc2[N+](=O)[O-])CC1	none
CC(C)CCOC(=O)C[N+](C)(C)CCOC1CC2CCC1(C)C2(C)C (stereo not given)	TRPC6 inhibitor -5.7 | HEK293 MPD ctr-2 155% | HEK293 MPD ctr 2-2 inactive | TRPC4/MOR mod 34% | TRPC4/MOR inh 2 34% | TRPC6 block conf 48%
CC1(c2cccc(Br)c2)NC(=O)NC1=O (stereo not given)	none
C/C=C(\C)CN1CCC(n2nccc2NC(=O)c2ccc3c(c2)OCO3)CC1	none
COC(=O)c1ccc(COc2ccc(CNCc3ccc(Cl)cc3)cc2)cc1	none
Cc1c(C(=O)OCCN2CCCCC2)oc2ccccc12	TRPC6 inhibitor -8.58 | TRPC4 sel inh 2 inactive | TRPC4 spec 10.4% | HEK293 MPD ctr 2-1 inactive | HEK293 MPD ctr-1 14.8% | TRPC6 block conf inactive
COCCN(C(=O)COC(=O)c1ccc(C)s1)c1c(N)n(Cc2ccccc2)c(=O)[nH]c1=O	none
O=C(NCCN1CCCC1)c1ccc2c(c1)N(Cc1cccc(Cl)c1)C(=O)c1ccccc1S2(=O)=O	none
CCOC(=O)c1ccc(NS(=O)(=O)c2cc3c4c(c2)CCN4C(=O)CC3)cc1	none
N#C/C(=C\c1ccc(-c2cccc([N+](=O)[O-])c2)o1)C(=O)Nc1nc(-c2cccs2)cs1	none
OCC[C@H]1C[C@@H](O)[C@H](O)[C@@]2(CCCCO2)O1	TRPC6 inhibitor -7.36 | TRPC4 sel inh 2 inactive | TRPC4 spec inactive | HEK293 MPD ctr 2-1 inactive | HEK293 MPD ctr-1 inactive | TRPC6 block conf inactive | TRPC6 act confirm inactive
COc1ccc(C(=O)C2CCCN(Cc3cn(C)nc3-c3ccccc3)C2)cc1F (stereo not given)	none
CN1CCN(CCC(=O)Nc2ccccc2)CC1	none
CCOC(=O)C1(CC2CCCCO2)CCN(Cc2cccnc2)CC1 (stereo not given)	none
CC1CCN(CCCCOc2ccc(C(C)(C)C)cc2)CC1	none
CN(NS(=O)(=O)c1ccc(Cl)cc1)c1nc(C(F)(F)F)nc2ccccc12	TRPC6 inhibitor -5.6 | HEK293 MPD ctr-2 inactive | HEK293 MPD ctr 2-2 inactive | TRPC4/MOR mod inactive | TRPC4/MOR inh 2 inactive | TRPC6 block conf inactive | TRPC6 act confirm inactive
O=C(OCc1cc(Cl)ccc1OC(F)F)c1ccc([N+](=O)[O-])o1	none
Cc1ccc(OC(C)C(=O)N2CC(=O)Nc3ccccc32)cc1 (stereo not given)	TRPC6 act 15 | HEK293 MPD ctr-2 inactive | HEK293 MPD ctr 2-2 inactive | TRPC4/MOR mod inactive | TRPC4/MOR inh 2 inactive | TRPC6 act confirm 136%
CCOC(=O)C1CCN(c2ncnc3c(C)csc23)CC1	none
COC(=O)c1ccc(COC(=O)CNC(=O)CNC(=O)c2ccc(OC)cc2)cc1	none
Cc1ccccc1S(=O)(=O)Cc1ccc(C(=O)N(C)C2CCCCC2)o1	none
CC1=CC(=C(C#N)c2nc3ccccc3s2)C=C(C)N1CC1CCCO1 (stereo not given)	TRPC6 inhibitor -9.8 | HEK293 MPD ctr-2 486% | HEK293 MPD ctr 2-2 inactive | TRPC4/MOR mod -92% | TRPC4/MOR inh 2 inactive | TRPC6 block conf inactive | TRPC6 act confirm inactive
